Legend:
[1] = biological target: Proto-oncogene tyrosine-protein kinase Src (Homo sapiens) (UniProt P12931); experiment: Inhibition of recombinant human full-length N-terminal His6-tagged Src expressed in Sf21 insect cells at 1000 nM using poly (Glu, Tyr)4:1 as substrate measured after 1 hr by ELISA relative to control
Outline: (§1)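 ELISA kinase assay: recombinant kinase added to wells precoated with poly(Glu,Tyr)4:1 and incubated with compound in reaction buffer containing 5 μM ATP, 37 °C for 1 h; wells then washed before antibody detection.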

[2] = biological target: Receptor tyrosine-protein kinase erbB-2 (Homo sapiens) (UniProt P04626); experiment: Inhibition of recombinant Erbb2 (unknown origin) at 1000 nM using poly (Glu, Tyr)4:1 as substrate measured after 1 hr by ELISA relative to control
Outline: (§2)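 Recombinant kinase was incubated with compound in reaction buffer containing 5 μM ATP, in wells precoated with poly(Glu,Tyr) 4:1, for 1 h at 37 °C. Phosphorylation was detected by ELISA.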

[3] = biological target: Insulin receptor (Homo sapiens) (UniProt P06213); experiment: Inhibition of recombinant human N-terminal His6-tagged IR (1005 to 1310 residues) expressed in baculovirus infected Sf21 insect cells at 1000 nM using poly (Glu, Tyr)4:1 as substrate measured after 1 hr by ELISA relative to control; outline: as §1
[4] = biological target: Platelet-derived growth factor receptor alpha (Homo sapiens) (UniProt P16234); experiment: Inhibition of recombinant human N-terminal His6-tagged PDGFRalpha (550 to end residues) expressed in baculovirus infected Sf21 insect cells at 100 nM using poly (Glu, Tyr)4:1 as substrate measured after 1 hr by ELISA relative to control; outline: as §1
[5] = biological target: c-KIT (Homo sapiens, UniProt P10721); experiment: Inhibition of recombinant human N-terminal GST-tagged c-KIT (544 to end residues) expressed in baculovirus infected Sf21 insect cells at 10 nM using poly (Glu, Tyr)4:1 as substrate measured after 1 hr by ELISA relative to control; details: probe poly (Glu, Tyr)4:1; outline: as §2
c-KIT, sequence (P10721 whole entry): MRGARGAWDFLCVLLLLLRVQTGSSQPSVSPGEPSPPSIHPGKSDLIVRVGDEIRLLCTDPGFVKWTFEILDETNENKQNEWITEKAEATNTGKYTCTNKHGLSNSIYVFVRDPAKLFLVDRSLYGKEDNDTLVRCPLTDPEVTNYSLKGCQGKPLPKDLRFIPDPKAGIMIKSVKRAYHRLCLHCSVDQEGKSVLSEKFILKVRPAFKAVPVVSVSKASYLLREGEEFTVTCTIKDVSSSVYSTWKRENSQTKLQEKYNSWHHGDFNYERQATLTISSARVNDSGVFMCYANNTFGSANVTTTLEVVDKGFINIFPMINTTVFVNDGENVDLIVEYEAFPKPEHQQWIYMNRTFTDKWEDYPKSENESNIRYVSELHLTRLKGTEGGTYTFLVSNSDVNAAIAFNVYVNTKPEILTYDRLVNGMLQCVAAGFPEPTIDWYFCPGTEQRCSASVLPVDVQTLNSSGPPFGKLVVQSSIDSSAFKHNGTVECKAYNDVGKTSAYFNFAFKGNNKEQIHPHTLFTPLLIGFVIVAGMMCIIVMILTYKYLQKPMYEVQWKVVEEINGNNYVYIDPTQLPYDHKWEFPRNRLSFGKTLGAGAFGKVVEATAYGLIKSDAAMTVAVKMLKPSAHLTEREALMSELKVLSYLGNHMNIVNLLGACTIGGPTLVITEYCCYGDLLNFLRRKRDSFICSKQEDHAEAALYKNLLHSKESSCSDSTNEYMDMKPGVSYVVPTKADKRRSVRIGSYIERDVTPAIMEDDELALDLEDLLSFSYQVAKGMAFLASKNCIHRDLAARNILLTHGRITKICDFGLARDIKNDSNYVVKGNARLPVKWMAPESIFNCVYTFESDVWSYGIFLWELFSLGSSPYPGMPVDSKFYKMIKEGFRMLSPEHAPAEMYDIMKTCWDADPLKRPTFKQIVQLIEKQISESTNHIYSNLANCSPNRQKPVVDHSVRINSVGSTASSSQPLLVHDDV

Insulin receptor (Homo sapiens), sequence (P06213 28-758 limits assumed): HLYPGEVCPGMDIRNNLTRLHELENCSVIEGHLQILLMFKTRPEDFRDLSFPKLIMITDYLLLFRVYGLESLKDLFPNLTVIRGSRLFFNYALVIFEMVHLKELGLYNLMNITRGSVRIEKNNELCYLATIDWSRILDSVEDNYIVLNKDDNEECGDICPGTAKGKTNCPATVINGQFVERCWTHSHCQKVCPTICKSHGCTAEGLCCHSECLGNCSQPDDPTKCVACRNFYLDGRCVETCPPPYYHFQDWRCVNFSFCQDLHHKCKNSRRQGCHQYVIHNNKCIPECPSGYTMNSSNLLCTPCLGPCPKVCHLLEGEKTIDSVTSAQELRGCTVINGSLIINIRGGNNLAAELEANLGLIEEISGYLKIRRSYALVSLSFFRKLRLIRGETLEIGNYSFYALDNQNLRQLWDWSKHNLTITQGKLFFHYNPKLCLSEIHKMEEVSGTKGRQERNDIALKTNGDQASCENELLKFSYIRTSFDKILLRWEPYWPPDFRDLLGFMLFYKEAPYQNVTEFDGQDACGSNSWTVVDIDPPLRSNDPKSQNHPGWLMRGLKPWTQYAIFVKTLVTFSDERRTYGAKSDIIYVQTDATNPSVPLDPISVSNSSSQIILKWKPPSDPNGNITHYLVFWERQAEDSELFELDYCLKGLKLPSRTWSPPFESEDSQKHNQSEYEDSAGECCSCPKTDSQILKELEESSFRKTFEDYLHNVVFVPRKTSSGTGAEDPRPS
Insulin receptor (Homo sapiens), sequence (P06213 763-1382 limits assumed): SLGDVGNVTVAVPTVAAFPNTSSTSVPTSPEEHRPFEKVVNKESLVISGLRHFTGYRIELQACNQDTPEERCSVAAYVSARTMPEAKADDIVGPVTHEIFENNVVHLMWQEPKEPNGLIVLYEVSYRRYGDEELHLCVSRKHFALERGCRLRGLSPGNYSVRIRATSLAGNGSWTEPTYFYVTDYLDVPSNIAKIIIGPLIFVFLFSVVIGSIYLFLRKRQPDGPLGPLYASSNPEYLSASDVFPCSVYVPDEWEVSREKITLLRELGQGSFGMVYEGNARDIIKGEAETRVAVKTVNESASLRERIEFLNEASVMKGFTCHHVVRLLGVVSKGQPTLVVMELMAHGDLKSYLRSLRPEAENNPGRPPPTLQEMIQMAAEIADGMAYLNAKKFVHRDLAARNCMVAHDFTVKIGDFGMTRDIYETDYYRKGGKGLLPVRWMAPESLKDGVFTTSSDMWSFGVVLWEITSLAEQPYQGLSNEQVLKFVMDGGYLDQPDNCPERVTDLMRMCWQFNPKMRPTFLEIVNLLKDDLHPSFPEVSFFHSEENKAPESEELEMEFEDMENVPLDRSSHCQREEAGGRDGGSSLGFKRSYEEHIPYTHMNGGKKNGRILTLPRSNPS
Receptor tyrosine-protein kinase erbB-2 (Homo sapiens), sequence (P04626 whole entry): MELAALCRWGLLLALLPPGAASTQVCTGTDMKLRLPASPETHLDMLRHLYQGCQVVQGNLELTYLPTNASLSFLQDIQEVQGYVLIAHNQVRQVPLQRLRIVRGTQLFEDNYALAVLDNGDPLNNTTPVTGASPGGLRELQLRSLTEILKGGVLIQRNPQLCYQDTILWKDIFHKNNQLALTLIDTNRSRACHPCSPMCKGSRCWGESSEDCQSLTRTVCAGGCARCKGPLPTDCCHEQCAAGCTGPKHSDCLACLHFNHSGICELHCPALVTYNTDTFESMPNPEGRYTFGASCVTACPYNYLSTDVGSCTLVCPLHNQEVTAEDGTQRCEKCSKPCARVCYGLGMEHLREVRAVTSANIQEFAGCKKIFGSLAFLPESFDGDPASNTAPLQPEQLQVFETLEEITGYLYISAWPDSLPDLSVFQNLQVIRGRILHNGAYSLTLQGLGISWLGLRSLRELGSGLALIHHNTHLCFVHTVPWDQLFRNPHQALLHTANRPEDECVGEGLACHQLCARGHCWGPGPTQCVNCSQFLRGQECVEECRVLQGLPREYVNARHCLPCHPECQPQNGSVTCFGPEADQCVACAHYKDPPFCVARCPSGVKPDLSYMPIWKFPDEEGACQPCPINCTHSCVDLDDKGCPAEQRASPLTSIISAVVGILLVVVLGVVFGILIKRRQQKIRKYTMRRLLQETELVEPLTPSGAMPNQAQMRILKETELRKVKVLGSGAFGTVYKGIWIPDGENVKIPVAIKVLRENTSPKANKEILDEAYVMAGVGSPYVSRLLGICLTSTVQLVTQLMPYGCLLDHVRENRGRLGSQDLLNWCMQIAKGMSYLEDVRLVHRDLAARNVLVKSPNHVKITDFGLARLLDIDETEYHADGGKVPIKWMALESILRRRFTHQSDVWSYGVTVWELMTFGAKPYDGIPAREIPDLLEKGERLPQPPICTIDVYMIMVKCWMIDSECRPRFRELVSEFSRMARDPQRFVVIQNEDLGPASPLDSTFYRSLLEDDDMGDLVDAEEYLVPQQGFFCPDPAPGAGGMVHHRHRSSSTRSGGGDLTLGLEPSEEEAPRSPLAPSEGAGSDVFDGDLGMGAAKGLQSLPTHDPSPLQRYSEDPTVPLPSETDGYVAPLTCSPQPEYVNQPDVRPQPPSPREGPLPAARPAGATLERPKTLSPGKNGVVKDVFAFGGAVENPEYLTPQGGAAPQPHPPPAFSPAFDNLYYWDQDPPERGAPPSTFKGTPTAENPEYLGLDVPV
Proto-oncogene tyrosine-protein kinase Src (Homo sapiens), sequence (P12931 2-536 limits assumed): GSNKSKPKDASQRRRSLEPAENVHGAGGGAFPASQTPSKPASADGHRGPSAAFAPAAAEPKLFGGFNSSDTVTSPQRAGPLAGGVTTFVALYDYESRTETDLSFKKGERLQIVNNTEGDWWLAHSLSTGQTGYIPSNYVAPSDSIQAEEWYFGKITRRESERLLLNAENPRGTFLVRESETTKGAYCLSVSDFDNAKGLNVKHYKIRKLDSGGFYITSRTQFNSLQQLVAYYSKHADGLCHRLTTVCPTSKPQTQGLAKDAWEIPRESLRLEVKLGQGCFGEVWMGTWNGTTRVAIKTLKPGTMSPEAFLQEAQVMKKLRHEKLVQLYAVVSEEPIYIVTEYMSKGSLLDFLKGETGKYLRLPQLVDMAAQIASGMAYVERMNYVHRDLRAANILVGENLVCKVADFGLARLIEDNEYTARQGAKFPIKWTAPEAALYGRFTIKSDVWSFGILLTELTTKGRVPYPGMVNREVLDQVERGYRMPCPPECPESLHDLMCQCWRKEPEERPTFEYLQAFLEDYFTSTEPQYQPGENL

inhibition [1]: 72.8%
inhibition [2]: 9.5%
inhibition [3]: 0%
inhibition [4]: 83.9%
inhibition at 1 h, 0.01 µM [5]: 70.4%
SMILES: Cc1ccc(C(=O)Nc2ccc(Cl)cc2)cc1C#Cc1cc(-c2cnn(C)c2)cnc1N

Reference: ChEMBL document CHEMBL4321879, “Novel Class of Colony-Stimulating Factor 1 Receptor Kinase Inhibitors Based on an o-Aminopyridyl Alkynyl Scaffold as Potential Treatment for Inflammatory Disorders” (J Med Chem, 2020)
